From paper PMC2841041 (Developmental cell, 2010)
Peptide text beside a SMILES is read from it. * marks the point of attachment. Cbz = O=C(OCc1ccccc1)*; CH2F = FC*

Tests used:
[1] = test system: μ4 subunit of AP-4; assay: Yeast two-hybrid; type: binding, human; conditions: His-deficient plates, 30°C
[2] = test system: APP distribution in HeLa cells; assay: Immunofluorescence microscopy, intracellular distribution of APP; type: cell-based
[3] = test system: μ1, μ2 and μ3 subunits; assay: Y2H of APP signal with other AP μ subunits; type: binding
[4] = test system: HeLa cells; assay: Pulse-chase / immunoblot analysis of APP processing and CTF levels; type: cell-based; conditions: 250 nM DAPT; decrease elicited by FFE mutation or μ4 depletion
[5] = test system: HeLa cells expressing APP-CFP; assay: Immunoblot of APP-CFP fragments; type: cell-based; conditions: for C31 fragment levels/formation: DAPT-treated cells
Summary of the method: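 HeLa cells transfected (Lipofectamine 2000, 1 h, 37°C, no FBS) with C-terminally CFP-tagged APP (wild-type, D664A or F689A/F690A/E691A), or μ4-siRNA-depleted twice and then APP-CFP-transfected. Analysed 8–16 h post-transfection after 16 h ± 250 nM DAPT, 100 μM E-64 and/or 200 μM Z-VAD-FMK. Pellet/supernatant fractionation in some runs. SDS-PAGE, anti-GFP immunoblot. Fragment levels given as mean ± SD of three experiments.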

[6] = test system: HeLa cells expressing CTFβ-GFP; assay: Processing of CTFβ-GFP; type: cell-based; conditions: immunoblot, antibody to GFP; for CTFα and C31 from CTFβ-GFP: DAPT-treated cells
Summary of the method: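 CTFβ-GFP (wild-type, D664A or F689A/F690A/E691A) expressed in HeLa cells, or in mock- or μ4-siRNA-depleted cells. Same handling: lipofection, 8–16 h, then 16 h ± 250 nM DAPT, 100 μM E-64 and/or 200 μM Z-VAD-FMK, anti-GFP immunoblot; mean ± SD, n=3. Aβ: 4 h [35S]Met-Cys labelling at 37°C, medium immunoprecipitated with 6E10, Tricine 10–20% gels, fluorography; mean ± SD, n=4.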

[7] = target: T1, recombinant μ4 C-terminal domain (Homo sapiens, UniProt O00189, C235S/C431S); assay: Isothermal titration calorimetry; type: binding; conditions: purified components, synthetic peptide
T1 sequence (O00189 160-453 C235S/C431S): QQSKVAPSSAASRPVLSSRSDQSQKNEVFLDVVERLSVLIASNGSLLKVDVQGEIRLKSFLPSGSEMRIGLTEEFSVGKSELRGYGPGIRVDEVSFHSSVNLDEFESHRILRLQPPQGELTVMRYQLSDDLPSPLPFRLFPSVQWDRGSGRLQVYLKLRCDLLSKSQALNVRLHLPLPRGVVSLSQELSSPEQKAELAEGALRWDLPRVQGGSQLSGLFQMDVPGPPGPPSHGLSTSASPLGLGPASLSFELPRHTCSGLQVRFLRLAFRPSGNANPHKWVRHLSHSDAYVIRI

[8] = test system: mutant μ4; assay: Yeast two-hybrid; type: binding, human
Summary of the method: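 Yeast co-transformed with Gal4ad fused to wild-type or point-mutant human μ4 (mutations introduced by site-directed mutagenesis) and Gal4bd fused to the APP tail (human APP695 template). Cells spotted on His-deficient and His-containing plates and incubated at 30°C; growth on −His scored as interaction. Controls: Gal4bd-mouse p53 with Gal4ad-SV40 large T antigen.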

[9] = test system: ε, β4 and σ4 subunits of AP-4; assay: Y2H of APP tail with other AP-4 subunits; type: binding
[10] = target: T2, recombinant μ4 C-terminal domain (160–453; C235S, C431S) (human, UniProt O00189 160-453, C235S | C431S); assay: ITC
T2 sequence (looked up): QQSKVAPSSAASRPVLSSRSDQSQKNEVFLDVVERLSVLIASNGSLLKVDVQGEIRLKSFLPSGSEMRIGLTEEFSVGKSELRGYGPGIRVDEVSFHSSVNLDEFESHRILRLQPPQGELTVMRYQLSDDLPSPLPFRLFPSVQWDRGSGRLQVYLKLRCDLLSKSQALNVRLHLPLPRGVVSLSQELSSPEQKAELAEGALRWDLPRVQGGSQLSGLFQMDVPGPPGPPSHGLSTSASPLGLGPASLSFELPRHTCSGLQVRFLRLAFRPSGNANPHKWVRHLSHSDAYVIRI

YKYLE was tested, and the “Y2H interaction with μ4” value [1] was “indeed bind to μ4”.

For “APP-WT: wild-type APP expressed in HeLa cells”, the “localization of APP to endosomes” value ([2]; HeLa cells, normal conditions, n=11) was 74 ± 8%.

YRFLE was tested, and the “Y2H interaction with μ4” value [1] was “indeed bind to μ4”.

For YKFFE, the “Y2H interaction with μ1, μ2, μ3” value [3] was “does not bind to these μ subunits”.

`C[C@H](NC(=O)Cc1cc(F)cc(F)c1)C(=O)N[C@H](C(=O)OC(C)(C)C)c1ccccc1` [DAPT] was tested, and the “effect of DAPT on the decrease in steady-state CTFα levels” value [4] was “abrogated the decrease in steady-state CTFα levels”, the C31 fragment levels/formation ([5]; immunoblot, antibody to GFP) was “increased the levels of a smaller, soluble fragment” and the “difference in AICDγ-CFP levels / CTF accumulation with DAPT” value ([5]; FFE mutation or μ4 depletion, incubation with DAPT) was “abolished by incubation with DAPT, resulting in the accumulation of equal amounts of CTFs under all conditions”. The AICDγ-CFP formation/levels ([5]; immunoblot, antibody to GFP) was “precluded AICDγ-CFP formation”, the CTFα-CFP levels ([5]; immunoblot, antibody to GFP, DAPT 250 nM) was “increased CTFα-CFP levels” and the “AICDγ formation/levels from CTFβ-GFP” value [6] was “prevented AICDγ formation”. For the same molecule, the “CTFα and C31 from CTFβ-GFP” value [6] was “resulted in the appearance of CTFα and C31”.

`COC(=O)C[C@H](NC(=O)[C@H](C)NC(=O)[C@@H](NC(=O)OCc1ccccc1)C(C)C)C(=O)CF` [Z-VAD-FMK] (Cbz-Val-Ala-Asp(OMe)-CH2F) was tested, and the C31 fragment levels/formation ([5]; immunoblot, antibody to GFP) was “prevented” and the “CTFα and C31 from CTFβ-GFP” value [6] was “absence”.

For ENPTAKAAEQ, the “binding site number / binding by ITC” value [7] was “but not a substituted ENPTAKAAEQ variant, bound”.

`C[C@@H]1C[C@@H]([C@H](O)CC2CC(=O)NC(=O)C2)C(=O)[C@@H](C)C1` [cycloheximide, reference compound] was tested, and the “effect on APP-WT staining” value ([2]; inhibition of protein synthesis, mock- and μ4-depleted cells) was “rapid disappearance of APP-WT staining in both mock- and μ4-depleted cells”.

With “APP tail: cytosolic tail of APP fused to Gal4bd” the “Y2H interaction with μ4” value [1] was “interacted exclusively with the μ4 subunit of AP-4”, the “Y2H binding to μ4 S257A/H256A/F255A” value ([8]; Ser-257 to Ala together with His-256 and Phe-255 to Ala) was “completely abolished binding” and the “Y2H binding to μ4 F255A/R283D” value ([8]; double mutation of Phe-255 and Arg-283) was “completely abrogated”. For the same molecule, the “Y2H binding to μ4 S257A” value ([8]; mutation of Ser-257 to Ala) was “no detectable effect”, the “Y2H binding to μ4 H256A, E265A or R283A” value ([8]; single mutation of His-256, Glu-265, Arg-283 to Ala) was “little or no effect on the interaction” and the “Y2H binding to μ4 F255A or R283D” value ([8]; single mutation of Phe-255 to Ala, or Arg-283 to Asp) was “drastically reduced”. The “Y2H binding to μ4 H256A/E265A/R283A” value ([8]; triple mutation) was “greatly decreased the interaction” and the “Y2H interaction with ε, β4 and σ4” value [9] was “did not bind to the APP tail”.

B1: synthetic ENPTYKFFEQ peptide derived from the APP tail (peptide)
peptide: ENPTYKFFEQ
For B1, the “stoichiometry N” value [10] was 1.
